procasp7 counter: activates human procaspase-7, counter-screen for procaspase-3 activators. P55210. recombinant procaspase-7, Ac-DEVD-pNA absorbance 405 nm; D23A/D198A/D206A triple mutant, cannot self-cleave; scale: DMSO 0, 5 µM enzyme 100. activation, % at 8.5 µM. 330,000 compounds, 0.093% hits. AID 463210;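 active means percent activation above the screen-wide mean plus 3 SD, cut at about 25% in these data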
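Replicates: singlicate. Assay system: Procaspase-7 triple mutant (PC-7 D3A). Signal: 405 nm absorbance of p-nitroaniline. Times: 1 h preincubation, 2 h reaction. Buffer or medium: Zinc-free HEPES pH 7.4 with 300 mM NaCl, 0.01% Triton X-100. Also added: DEVD-pNA substrate. Benchmarks: DMSO wells as 0%, DMSO with 5 µM added PC-7 as 100%.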
Neddyl block: blocks human cullin neddylation; 360,000 compounds, 0.58% hits; calls only at 25 µM; TR-FRET cullin neddylation, biochemical; P61081+Q13564; in the data active means inhibition above about 36%
Target sequence (P61081 whole entry, looked up): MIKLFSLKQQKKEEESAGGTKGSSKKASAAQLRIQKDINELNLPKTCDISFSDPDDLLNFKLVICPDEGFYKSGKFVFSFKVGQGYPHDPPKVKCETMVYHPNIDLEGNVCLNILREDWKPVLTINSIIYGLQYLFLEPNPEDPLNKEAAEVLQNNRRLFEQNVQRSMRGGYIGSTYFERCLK
Target sequence (Q13564 whole entry, looked up): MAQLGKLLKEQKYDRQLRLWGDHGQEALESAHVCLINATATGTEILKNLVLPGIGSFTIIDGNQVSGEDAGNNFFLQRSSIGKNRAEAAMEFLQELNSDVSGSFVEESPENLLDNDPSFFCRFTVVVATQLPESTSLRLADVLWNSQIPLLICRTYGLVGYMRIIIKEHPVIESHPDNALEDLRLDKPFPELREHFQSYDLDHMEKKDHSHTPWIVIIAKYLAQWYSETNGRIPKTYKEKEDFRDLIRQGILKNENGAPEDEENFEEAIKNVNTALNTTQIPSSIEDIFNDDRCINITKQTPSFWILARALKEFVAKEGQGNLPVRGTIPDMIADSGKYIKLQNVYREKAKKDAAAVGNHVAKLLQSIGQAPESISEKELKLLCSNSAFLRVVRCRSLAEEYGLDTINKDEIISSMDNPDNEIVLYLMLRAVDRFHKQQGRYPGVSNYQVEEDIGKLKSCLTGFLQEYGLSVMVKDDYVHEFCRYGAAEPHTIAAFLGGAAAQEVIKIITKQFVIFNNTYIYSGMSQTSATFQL
proCasp3 act: activates human procaspase-3; recombinant procaspase-3 D3A, Ac-DEVD-pNA absorbance 405 nm; activation, % at 8.5 µM; 330,000 compounds, 0.11% hits;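 active means activation above the mean of all tested compounds plus 3 SD, cut at about 21% in these data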;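 further: 0% = DMSO alone and 100% = DMSO wells spiked with extra 5 µM PC-3 D3A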
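material = Procaspase-3 D3A mutant | probe or stimulus = Ac-DEVD-pNA | compound = single dose, 8.5 µM nominal compound, 0.8% DMSO | timing = 1 h preincubation, 2 h reaction | measured by = 405 nm absorbance of p-nitroaniline, reads at 0 and 120 min | benchmarks = DMSO-only low control, 5 µM PC-3 D3A high control | repeats = singlicate, each compound tested once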
PolyA inh: yeast polyadenylation inhibition; S. cerevisiae SKY197-pL101 polyadenylation reporter, beta-gal luminescence; efflux-impaired pdr1/pdr3 knockout yeast; score 100 = 6 SD above DMSO; AID 1875; 300,000 compounds, 0.02% hits; activity score, % at 12 µM;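 active means lowest replicate activity score at least 50, where 100 means six control SD above control mean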;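 further: yeast exposed to compound for 9 h at 30 °C; higher score means more reporter readthrough which indicates perturbed polyadenylation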
IMP-1 inh: inhibitors of Pseudomonas aeruginosa IMP-1 metallo-beta-lactamase. purified IMP-1, nitrocefin hydrolysis, epi-absorbance fluorescence. inhibition, % at 5.6 µM. 290,000 compounds, 0.45% hits;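 active means inhibition above the mean plus 3 SD of all compounds in the same screening run, cut at about 4.5% in these data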;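 further: 0% = IMP-1 with DMSO and 100% = DMSO wells lacking enzyme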
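System: Purified IMP-1 | Read-out basis: Percent enzyme inhibition | Controls: IMP-1 with DMSO as 0%, enzyme-free DMSO as 100% | Replicates: One well per compound | Doses: 5.6 µM nominal single concentration | Detection: Epi-absorbance fluorescence, 480 nm excitation, 530 nm emission | Incubation: 25 °C, 15 min preincubation, 25 min reaction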
VIM-2 inh: inhibitors of Pseudomonas aeruginosa VIM-2 metallo-beta-lactamase. purified VIM-2, nitrocefin hydrolysis, epi-absorbance fluorescence. inhibition, % at 5.6 µM. 290,000 compounds, 0.89% hits. AID 1527;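 active means inhibition above the mean of all tested compounds plus 3 SD, cutoff set per screening run, cut at about 7.5% in these data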;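 further: red hydrolysis product quenches plate fluorescence so inhibitors raise well fluorescence; 0% = enzyme with DMSO and 100% = DMSO without enzyme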
VIM-2 inh confirm: VIM-2 inhibition, confirmation assay; shares compounds with IMP-1 inh; purified VIM-2 enzyme, nitrocefin absorbance; inhibition, % at 5.6 µM; 200 compounds, 73% hits; AID 1860; in the data active means inhibition above about 8%;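 further: 0% = enzyme with vehicle and 100% = no enzyme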
TEM-1 inh 2: blocks E. coli TEM-1 beta-lactamase, VIM-2 IMP-1 counter-screen; shares compounds with IMP-1 inh; nitrocefin absorbance inhibition; inhibition, % at 5.6 µM; 200 compounds, 50% hits; AID 2184; in the data active means inhibition above about 0.66%
IMP-1 confirm: confirmation of P. aeruginosa IMP-1 metallo-beta-lactamase inhibitors; inhibition, % at 5.6 µM; 200 compounds, 60% hits; shares compounds with IMP-1 inh; purified IMP-1 enzyme, absorbance substrate hydrolysis; in the data active means inhibition above about 4.9%;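 further: 0% = enzyme with vehicle and 100% = vehicle without enzyme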
* hit, by the source's call; i = inactive; x = no result given; + = active, no number. Shown are actives, neighbours in structure and some others; about 1.7% of the full set was active somewhere.

SMILES | procasp7 counter | Neddyl block | proCasp3 act | PolyA inh | IMP-1 inh | VIM-2 inh | VIM-2 inh confirm | TEM-1 inh 2 | IMP-1 confirm
CCCCC(Sc1nc(N)c(NC(=O)c2ccco2)c(=O)[nH]1)C(=O)O (stereo unspecified) | -2 | i | -3 | -2 | 12* | 12* | 25* | 1.7* | 36*
O=C1c2cccc3c(O)ccc(c23)C(=O)N1Cc1ccco1 | x | i | x | -2 | 21* | 18* | 31* | 38* | 28*
CC(=O)N1CCCc2ccc(NS(=O)(=O)c3ccc(C)cc3)cc21 | 2 | i | 2 | -11 | x | x | x | x | x
CCn1c(CNC(=O)c2cccc(C)c2)nnc1SCC(=O)NC1CCCCC1C (stereo unspecified) | -2 | i | -9 | -2 | -2 | -3 | x | x | x
COc1cccc(C2Nc3ccc4ccccc4c3C3=C2C(=O)CC(C)(C)C3)c1OCC(=O)O (stereo unspecified) | 3 | x | -3 | -21 | 11* | 9.5* | 8.1* | -1 | 4
O=C(Nc1nnc(/N=C/c2ccco2)s1)c1ccc(F)cc1 | 10 | i | 7 | 4 | -4 | 2 | x | x | x
Cn1cc(C=O)c2cc(F)ccc21 | 12 | i | 4 | 1 | 1 | 1 | x | x | x
CC(c1ccccc1)n1c(-c2ccccc2F)n[nH]c1=S (stereo unspecified) | -14 | i | -15 | 3 | 6.4* | 9.1* | 11* | -4 | 2
Nc1ccccc1-n1c(=O)n(Cc2ccccc2F)c(=O)c2[nH]cnc21 | -15 | i | 7 | 10 | -3 | -4 | x | x | x
N#CC(C#N)=C1C=C2C=C(N3CCCCCC3)CCC2CC1 (stereo unspecified) | x | i | x | -2 | 38* | 38* | 64* | 92* | 58*
CCn1c(=S)sc2c(=O)n(CC(=O)Nc3ccccc3C(F)(F)F)c(C)nc21 | 6 | i | 4 | -7 | 41* | 21* | 19* | 0 | 24*
CC(=O)c1ccc(C(=O)Nc2sc3c(c2C(N)=O)CCN(Cc2ccccc2)C3)cc1 | 14 | i | -5 | -12 | 5.5* | 8.8* | 5 | 5.7* | 3
COCCCNC(=O)COC(=O)c1ccc(-c2nc3ccccc3s2)s1 | 5 | x | 9 | 3 | -4 | -3 | x | x | x
Cc1cccc(C)c1NC(=S)N1CCCN(C)CC1 | 6 | i | 0 | 11 | -4 | 0 | x | x | x
COc1cccc2c1cc1c(=O)n(CC(=O)NCCCc3ccccc3)nc(C)n12 | 11 | i | 4 | 7 | -4 | -3 | x | x | x
CN(/N=C/c1cccnc1)C1=NS(=O)(=O)c2ccccc21 | 7 | i | -8 | 2 | -3 | 5 | x | x | x
O=C(Nc1ccc2oc(-c3ccccc3F)nc2c1)c1ccc([N+](=O)[O-])o1 | x | i | x | 2 | 41* | 12* | 8.5* | 7.1* | 24*
CN(C)/C=C1\C=C2C(=O)c3ccccc3N2C1=O | -16 | i | -14 | -18 | 21* | 20* | 134* | + | 119*
CN(C)CCN1C(=O)c2oc3ccc(F)cc3c(=O)c2C1c1ccncc1 (stereo unspecified) | -7 | i | 7 | -6 | -2 | -1 | x | x | x
CCOc1cc2c(cc1/C=C/c1noc(C)c1[N+](=O)[O-])OC(C)C2 (stereo unspecified) | 1 | i | 11 | -6 | 13* | 17* | 20* | 30* | 18*
O=C(COC(=O)c1ccc2ccccc2n1)Nc1ccccc1Br | 3 | i | -1 | x | x | x | x | x | x
O=C1C2C(c3ccccc3)C=CC(c3ccccc3)C2C(=O)N1c1ccccn1 (stereo unspecified) | 7 | i | -2 | -5 | 75* | 26* | 12* | -5 | 37*
CCN(CC)c1ccc2cc(C(=O)NCc3ccc(F)cc3)c(=N)oc2c1 | 5 | x | 0 | -7 | 21* | 8 | 17* | 26* | 13*
CN(C)S(=O)(=O)N1C(=O)c2ccccc2C1=O | 16 | i | 4 | 13 | -3 | -4 | x | x | x
CN(/N=C/C=C/c1ccccc1)C1=NS(=O)(=O)c2ccccc21 | 6 | x | 5 | -12 | -3 | -2 | x | x | x
SMILES | procasp7 counter | Neddyl block | proCasp3 act | PolyA inh | IMP-1 inh | VIM-2 inh | VIM-2 inh confirm | TEM-1 inh 2 | IMP-1 confirm
CCCCNC(=O)c1ccccc1C(=O)NC1(C(=O)NCCCC)CCCC1 | x | i | x | x | x | x | x | x | x
CCOC(=O)c1c(-c2ccccc2)csc1NC(=O)CCN1C(=O)c2ccccc2C1=O | 1 | i | 0 | -19 | -2 | -2 | x | x | x
CN(C)c1ccc(/C=C(\C#N)C(=O)c2ccccc2)cc1 | -16 | i | 1 | -15 | 6.2* | 5 | 13* | 13* | 11*
Cc1cc(NS(=O)(=O)c2ccc(NC(=O)C(C)Oc3ccc4c(C)cc(=O)oc4c3)cc2)no1 (stereo unspecified) | 7 | i | -4 | -6 | -1 | -2 | x | x | x
CCN(CC)c1ccc2cc(-c3nc4ccccc4[nH]3)c(=O)oc2c1 | -3 | i | -26 | 16 | 18* | 13* | 61* | 105* | 59*
CC1CCN(C(=O)CSc2nc3ccccc3[nH]2)CC1 | 1 | i | 4 | 5 | -3 | -3 | x | x | x
CC(=O)OCCn1c2nc(=O)[nH]c(=O)c-2nc2cc(C)c(C)cc21 | x | i | x | -14 | 10* | 33* | 43* | 112* | 37*
CC(=O)Nc1sc2c(c1-c1nc3ccccc3s1)CCN(C(C)C)C2 | 5 | i | -1 | x | 4.5* | 18* | 15* | -3 | -1
O=C(NCCCO)c1ccc2nc(-c3ccco3)c(-c3ccco3)nc2c1 | x | i | x | x | -1 | -3 | x | x | x
O=C1C2C(c3ccccc3)C=CC(c3ccccc3)C2C(=O)N1c1ccncc1 (stereo unspecified) | 13 | i | -4 | 2 | 65* | 25* | 11* | -1 | 29*
CCCn1c2ccc(F)cc2c2nnc(SCCN3CCOCC3)nc21 | x | i | x | 3 | -2 | 4 | x | x | x
CC(=O)Oc1ccc(C(=O)Nn2cnnc2)cc1 | -1 | i | 10 | 13 | 3 | -1 | x | x | x
Cc1c(O)ccc(C(=O)CN2CCN(Cc3ccc4c(c3)OCO4)CC2)c1O | 5 | i | -7 | -4 | 87* | 91* | -1 | -6 | -2
CN1/C(=C\C=C2/SC(=S)N(CC(=O)O)C2=O)C(C)(C)c2ccccc21 | -14 | i | -13 | -33 | 17* | 11* | 23* | 21* | 21*
COc1ccc(Cl)cc1Nc1nnc(-c2ccncc2)s1 | 2 | i | 3 | -3 | 19* | 8.7* | 3 | -1 | 12*
Cn1c(N)c(C#N)c2c(c1=S)CSC(C)(C)C2 | -4 | i | -4 | -11 | 0 | 0 | x | x | x
